Data published in article PMC5094435 (Saudi Pharmaceutical Journal : SPJ, 2015).
Converted amounts (≈) assume the structure as drawn.

Columns and labels:
[1] = test system: Staphylococcus aureus (MTCC 96); test: Antibacterial activity; format: cell-based; settings: MTCC96, read-out: MIC, S. aureus
Procedure, shortened: (§1)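 Screened by a standard method against S. aureus MTCC 96, B. subtilis MTCC 121, E. coli MTCC 1652 and P. aeruginosa MTCC 741. Ciprofloxacin was the reference antibiotic. Only compounds active at 100 μg/mL went on to MIC determination.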

Aspergillus flavus = test: Antifungal activity; format: cell-based; settings: read-out: MIC, A. flavus
Procedure, shortened: (§2)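 Run by the poison food technique against Aspergillus niger and Aspergillus flavus. Fluconazole was the reference drug.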

[2] = test system: carrageenan induced edema; test: Anti-inflammatory activity, carrageenan induced rat paw edema; format: in vivo, Wistar rats; settings: inhibition of edema, rats
Procedure, shortened: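 Used the Winter et al. paw oedema method in Wistar rats of either sex (160–200 g), housed six per cage and acclimatised 48 h. Percent inhibition of oedema was calculated at 1, 2, 3 and 4 h. Diclofenac served as the standard drug.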

[3] = test system: Escherichia coli (MTCC 1652); test: Antibacterial activity; format: cell-based; settings: for MIC, E. coli: E. coli (MTCC 1652); for MIC: Escherichia coli, MTCC1652, read-out: MIC, E. coli
Procedure, shortened: as §1

Aspergillus niger = test: Antifungal activity; format: cell-based; settings: read-out: MIC, A. niger
Procedure, shortened: as §2

[4] = test system: Pseudomonas aeruginosa (MTCC 741); test: Antibacterial activity; format: cell-based; settings: for MIC, P. aeruginosa: P. aeruginosa (MTCC 741); for MIC: Pseudomonas aeruginosa, MTCC741, read-out: MIC, P. aeruginosa
Procedure, shortened: as §1

[5] = test system: Bacillus subtilis (MTCC 121); test: Antibacterial activity; format: cell-based; settings: MTCC121, read-out: MIC, B. subtilis
Procedure, shortened: as §1

SMILES | MIC [1] [µg/mL] | MIC (Aspergillus flavus) [µg/mL] | MIC, E. coli [3] | MIC [3] [µg/mL] | MIC (Aspergillus niger) [µg/mL] | MIC, P. aeruginosa [4] | MIC [4] [µg/mL] | MIC [5] [µg/mL] | % Inhibition ± SEM After 1 h [2] | % Inhibition ± SEM After 2 h [2] | % Inhibition ± SEM After 3 h [2] | % Inhibition ± SEM After 4 h [2]
O=C1OC(c2ccc3ccccc3c2)=CC1=Cc1cc2ccccc2nc1Cl [Compound 5a, 3-[(2-Chloroquinolin-3-yl)methylene]-5-(naphthalene-2-yl)furan-2(3H)-one] | 50 (≈ 130 µM) | > 100 | did not show any inhibition | > 100 | 50 (≈ 130 µM) | did not show any inhibition | > 100 | 50 (≈ 130 µM) | 67 ± 0.14^∗∗ % | 62 ± 0.11^∗∗ % | 46 ± 0.26% | 57 ± 0.27^∗∗ %
Cc1ccc2nc(Cl)c(C=C3C=C(c4ccc(-c5ccccc5)cc4)OC3=O)cc2c1 [Compound 5g, 3-[(2-Chloro-6-methylquinolin-3-yl)methylene]-5-(biphenyl-4-yl)furan-2(3H)-one] | 25 (≈ 59 µM) | 50 (≈ 118 µM) | did not show any inhibition | > 100 | 50 (≈ 118 µM) | did not show any inhibition | > 100 | 50 (≈ 118 µM) | 67 ± 0.12^∗∗ % | 62 ± 0.11^∗∗ % | 46 ± 0.33% | 56 ± 0.06^∗∗ %
O=C1NC(c2ccc3ccccc3c2)=CC1=Cc1cc2ccccc2nc1Cl [Compound 6a, 3-[(2-Chloroquinolin-3-yl)methylene]-5-(naphthalene-2-yl)-1H-pyrrol-2(3H)-one] | 25 (≈ 65.3 µM) | 25 (≈ 65.3 µM) | – | > 100 | 25 (≈ 65.3 µM) | – | 50 (≈ 131 µM) | 25 (≈ 65.3 µM) | 64 ± 0.06^∗ % | 53 ± 0.18^∗∗ % | 49 ± 0.10% | 36 ± 0.32%
Cc1ccc2nc(Cl)c(C=C3C=C(c4ccc(-c5ccccc5)cc4)NC3=O)cc2c1 [Compound 6g, 3-[(2-Chloro-6-methylquinolin-3-yl)methylene]-5-(biphenyl-4-yl)-1H-pyrrol-2(3H)-one] | 25 (≈ 59.1 µM) | 12.5 (≈ 29.6 µM) | – | 50 (≈ 118 µM) | 25 (≈ 59.1 µM) | – | 50 (≈ 118 µM) | 12.5 (≈ 29.6 µM) | 52 ± 0.08^∗ % | 48 ± 0.24^∗∗ % | 25 ± 0.17% | 36 ± 0.19%
O=C1C(=Cc2cc3ccccc3nc2Cl)C=C(c2ccc3ccccc3c2)N1Cc1ccccc1 [Compound 7a, 1-Benzyl-3-[(2-chloroquinolin-3-yl)methylene]-5-(naphthalene-2-yl)-1H-pyrrol-2(3H)-one] | 50 (≈ 106 µM) | > 100 | – | 25 (≈ 52.9 µM) | 50 (≈ 106 µM) | – | > 100 | > 100 | 52 ± 0.13^∗ % | 62 ± 0.27^∗∗ % | 28 ± 0.34% | 57 ± 0.13^∗∗ %
Cc1ccc2nc(Cl)c(C=C3C=C(c4ccc5ccccc5c4)N(Cc4ccccc4)C3=O)cc2c1 [Compound 7c, 1-Benzyl-3-[(2-chloro-6-methylquinolin-3-yl)methylene]-5-(naphthalene-2-yl)-1H-pyrrol-2(3H)-one] | 25 (≈ 51.3 µM) | 25 (≈ 51.3 µM) | – | 50 (≈ 103 µM) | 50 (≈ 103 µM) | – | > 100 | 50 (≈ 103 µM) | 78 ± 0.12^∗∗ % | 71 ± 0.28^∗∗ % | 57 ± 0.25^∗ % | 61 ± 0.21^∗∗ %
O=C1C(=Cc2cc3ccccc3nc2Cl)C=C(c2ccc(-c3ccccc3)cc2)N1Cc1ccccc1 [Compound 7e, 1-Benzyl-3-[(2-chloroquinolin-3-yl)methylene]-5-(biphenyl-4-yl)-1H-pyrrol-2(3H)-one] | 50 (≈ 100 µM) | > 100 | did not show any inhibition | > 100 | 50 (≈ 100 µM) | did not show any inhibition | > 100 | > 100 | 78 ± 0.12^∗∗ % | 51 ± 0.11^∗∗ % | 44 ± 0.08% | 41 ± 0.08%
OC(Cn1cncn1)(Cn1cncn1)c1ccc(F)cc1F [Standard-2, Fluconazole, reference compound] | – | 6.25 (≈ 20.4 µM) | – | – | 6.25 (≈ 20.4 µM) | – | – | 6.25 (≈ 20.4 µM) | – | – | – | –

The remaining compounds from weak to strong by MIC [1], led by results:

MIC [1] [µg/mL] | MIC (Aspergillus flavus) [µg/mL] | MIC, E. coli [3] | MIC [3] [µg/mL] | MIC (Aspergillus niger) [µg/mL] | MIC, P. aeruginosa [4] | MIC [4] [µg/mL] | MIC [5] [µg/mL] | SMILES | % Inhibition ± SEM After 1 h [2] | % Inhibition ± SEM After 2 h [2] | % Inhibition ± SEM After 3 h [2] | % Inhibition ± SEM After 4 h [2]
25 (≈ 62.8 µM) | > 100 | did not show any inhibition | > 100 | 50 (≈ 126 µM) | did not show any inhibition | > 100 | 50 (≈ 126 µM) | Cc1ccc2nc(Cl)c(C=C3C=C(c4ccc5ccccc5c4)OC3=O)cc2c1 [Compound 5c, 3-[(2-Chloro-6-methylquinolin-3-yl)methylene]-5-(naphthalene-2-yl)furan-2(3H)-one] | 69 ± 0.12^∗∗ % | 66 ± 0.25^∗∗ % | 47 ± 0.17% | 59 ± 0.12^∗∗ %
25 (≈ 61 µM) | 50 (≈ 122 µM) | – | > 100 | 25 (≈ 61 µM) | – | > 100 | 50 (≈ 122 µM) | O=C1OC(c2ccc(-c3ccccc3)cc2)=CC1=Cc1cc2ccccc2nc1Cl [Compound 5e, 3-[(2-Chloroquinolin-3-yl)methylene]-5-(biphenyl-4-yl)furan-2(3H)-one] | 63 ± 0.09^∗ % | 60 ± 0.22^∗∗ % | 53 ± 0.18% | 59 ± 0.12^∗∗ %
12.5 (≈ 28.1 µM) | 25 (≈ 56.3 µM) | – | 50 (≈ 113 µM) | 25 (≈ 56.3 µM) | – | > 100 | 25 (≈ 56.3 µM) | O=C1OC(c2ccc(-c3ccccc3)cc2)=CC1=Cc1cc2cc(Cl)ccc2nc1Cl [Compound 5f, 3-[(2,6-Dichloroquinolin-3-yl)methylene]-5-(biphenyl-4-yl)furan-2(3H)-one] | 63 ± 0.13^∗∗ % | 58 ± 0.21^∗∗ % | 53 ± 0.17% | 58 ± 0.12^∗∗ %
12.5 (≈ 31.5 µM) | 12.5 (≈ 31.5 µM) | – | > 100 | 25 (≈ 63 µM) | – | 50 (≈ 126 µM) | 12.5 (≈ 31.5 µM) | Cc1ccc2nc(Cl)c(C=C3C=C(c4ccc5ccccc5c4)NC3=O)cc2c1 [Compound 6c, 3-[(2-Chloro-6-methylquinolin-3-yl)methylene]-5-(naphthalene-2-yl)-1H-pyrrol-2(3H)-one] | 32 ± 0.02% | 55 ± 0.22^∗∗ % | 47 ± 0.24% | 42 ± 0.20%
12.5 (≈ 30.6 µM) | 25 (≈ 61.1 µM) | – | > 100 | 50 (≈ 122 µM) | – | 50 (≈ 122 µM) | 50 (≈ 122 µM) | O=C1NC(c2ccc(-c3ccccc3)cc2)=CC1=Cc1cc2ccccc2nc1Cl [Compound 6e, 3-[(2-Chloroquinolin-3-yl)methylene]-5-(biphenyl-4-yl)-1H-pyrrol-2(3H)-one] | 38 ± 0.21% | 48 ± 0.21^∗∗ % | 44 ± 0.33% | 35 ± 0.32%
6.25 (≈ 14.6 µM) | 12.5 (≈ 29.2 µM) | – | 12.5 (≈ 29.2 µM) | 6.25 (≈ 14.6 µM) | – | 12.5 (≈ 29.2 µM) | 6.25 (≈ 14.6 µM) | O=C1NC(c2ccc3ccccc3c2)=CC1=Cc1cc2cc([N+](=O)[O-])ccc2nc1Cl [Compound 6d, 3-[(2-Chloro-6-nitroquinolin-3-yl)methylene]-5-(naphthalene-2-yl)-1H-pyrrol-2(3H)-one] | 58 ± 0.25^∗ % | 60 ± 0.22^∗∗ % | 29 ± 0.16% | 48 ± 0.15^∗ %
6.25 (≈ 14.1 µM) | 12.5 (≈ 28.2 µM) | – | 50 (≈ 113 µM) | 6.25 (≈ 14.1 µM) | – | 25 (≈ 56.4 µM) | 6.25 (≈ 14.1 µM) | O=C1NC(c2ccc(-c3ccccc3)cc2)=CC1=Cc1cc2cc(Cl)ccc2nc1Cl [Compound 6f, 3-[(2,6-Dichloroquinolin-3-yl)methylene]-5-(biphenyl-4-yl)-1H-pyrrol-2(3H)-one] | 48 ± 0.13% | 63 ± 0.27^∗∗ % | 25 ± 0.34% | 42 ± 0.20%
6.25 (≈ 13.8 µM) | 25 (≈ 55.1 µM) | – | 25 (≈ 55.1 µM) | 25 (≈ 55.1 µM) | – | 25 (≈ 55.1 µM) | 12.5 (≈ 27.5 µM) | O=C1NC(c2ccc(-c3ccccc3)cc2)=CC1=Cc1cc2cc([N+](=O)[O-])ccc2nc1Cl [Compound 6h, 3-[(2-Chloro-6-nitroquinolin-3-yl)methylene]-5-(biphenyl-4-yl)-1H-pyrrol-2(3H)-one] | 58 ± 0.19^∗ % | 58 ± 0.05^∗∗ % | 50 ± 0.18% | 48 ± 0.15^∗ %
6.25 (≈ 18.9 µM) | – | – | 6.25 (≈ 18.9 µM) | – | – | 6.25 (≈ 18.9 µM) | – | O=C(O)c1cn(C2CC2)c2cc(N3CCNCC3)c(F)cc2c1=O [Standard-1, Ciprofloxacin, reference compound] | – | – | – | –
